Drawing on ChEMBL document CHEMBL2396583, “Synthesis and anticancer activity of aminodihydroquinoline analogs: identification of novel proapoptotic agents” (Bioorg Med Chem Lett, 2013), this text covers viability, IC50 and Activity for 16 compounds.

Each structure is given as a SMILES string. The source made the active and inactive calls. The calls are words filed in the database; no cut-off is given here.

In test [1] the test system is MDA-MB-231. In words: Cytotoxicity against human MDA-MB-231 cells assessed as viable cells at 5 uM after 72 hrs by MTT assay in absence of serum relative to control. The conditions noted are these: MDA-MB-231, 72 h, read-out: Activity. Format: functional. In outline: (§1)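 MDA-MB-231 cells were seeded at 5000 per well in serum-containing medium and dosed the next day, with or without serum, at the stated concentrations (1 and 5 µM in the serum-free figure). After 72 h, MTT was added, formazan was dissolved in DMSO and absorbance read at 595 nm. Six wells per condition; viability expressed as % of DMSO control.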
A general note: Tetrazolium dyes change colour on reduction, which living cells bring about.

In test [2] the test system is MDA-MB-231. In words: Cytotoxicity against human MDA-MB-231 cells assessed as viable cells at 1 uM after 72 hrs by MTT assay in absence of serum relative to control. Format: functional. The note with it: MDA-MB-231, 72 h, read-out: Activity. The procedure, abridged:
as §1

In test [3] the test system is MDA-MB-231. In words: Cytotoxicity against human MDA-MB-231 cells assessed as cell viability after 72 hrs by MTT assay in absence of serum. Format: functional, cell-based. The conditions noted are these: MDA-MB-231, 72 h. The procedure, abridged:
as §1

Test [4] deals with MDA-MB-231. The experiment in a line: Cell cycle arrest in human MDA-MB-231 cells assessed as accumulation at G0/G1 phase at 5 uM after 72 hrs by propidium iodide staining-based flow cytometric analysis in absence of serum (reference value: 84.87%). Format: functional. For orientation: Flow cytometry measures light scatter and fluorescence of single cells or particles in a stream.

Test [5] relates to MDA-MB-231. In words: Cell cycle arrest in human MDA-MB-231 cells assessed as accumulation at G2/M phase at 5 uM after 72 hrs by propidium iodide staining-based flow cytometric analysis in absence of serum (reference value: 6.53%). It counts as functional.
The test system of test [6] is MDA-MB-231. In words: Cytotoxicity against human MDA-MB-231 cells assessed as decrease in cell viability at 1 to 5 uM after 72 hrs by MTT assay in presence of serum. Format: functional, cell-based. In outline: as §1
The subject of test [7] is MDA-MB-231. In words: Cell cycle arrest in human MDA-MB-231 cells assessed as accumulation at G0/G1 phase at 5 uM after 72 hrs by propidium iodide staining-based flow cytometric analysis in presence of serum (reference value: 67.16%). It counts as functional.
Test [8] deals with MDA-MB-231. The experiment in a line: Cell cycle arrest in human MDA-MB-231 cells assessed as accumulation at S phase at 5 uM after 72 hrs by propidium iodide staining-based flow cytometric analysis in absence of serum (reference value: 6.19%). It counts as functional.
Test [9] relates to MDA-MB-231. In words: Cell cycle arrest in human MDA-MB-231 cells assessed as accumulation at subG1 phase at 5 uM after 72 hrs by propidium iodide staining-based flow cytometric analysis in absence of serum (reference value: 2.15%). Format: functional.
Test [10] relates to MDA-MB-231. In words: Cell cycle arrest in human MDA-MB-231 cells assessed as accumulation at G2/M phase at 5 uM after 72 hrs by propidium iodide staining-based flow cytometric analysis in presence of serum (reference value: 15.82%). Format: functional.
For test [11], the system named is MDA-MB-231. The experiment in a line: Cell cycle arrest in human MDA-MB-231 cells assessed as accumulation at subG1 phase at 5 uM after 72 hrs by propidium iodide staining-based flow cytometric analysis in presence of serum (reference value: 1.99%). It counts as functional.
Test [12] relates to MDA-MB-231. The experiment in a line: Cell cycle arrest in human MDA-MB-231 cells assessed as accumulation at S phase at 5 uM after 72 hrs by propidium iodide staining-based flow cytometric analysis in presence of serum (reference value: 14.49%). It counts as functional.

By IC50 is commonly meant the concentration that gives 50% inhibition.

For the compound `CCNC1=Nc2ccc(Cl)cc2C(C)(C)C1`, the viability at 5 µM in test [1] was 85.1%. Further, the viability at 1 µM in test [2] was found to be 89.7%.
The like results for `CC1(C)CC(NCCCCO)=Nc2ccc(Cl)cc21` were, in that order, 84.8% and 87.6%.
Regarding `CN(C)CCCNC1=Nc2cc(Cl)ccc2C(C)(C)C1`, in test [3], the 50% inhibitory concentration (IC50) turned out to be 4 µM. Further, the viability at 5 µM in test [1] was 46.3%. Also, the viability at 1 µM in test [2] was 68.4%.
For `NC1=Nc2ccccc2C(c2ccccc2)C1` (stereo not given), the viability at 5 µM in test [1] came to 86.3%. The viability at 1 µM in [2] came to 86.6%.
In the case of `CCCNC1=Nc2ccc(Cl)cc2C(C)(C)C1`, in test [1], the viability at 5 µM stood at 82.4%. Further, the viability at 1 µM in test [2] came to 90.7%.
`CC1(C)CC(=S)Nc2ccc(Cl)cc21`: the viability at 5 µM in test [1] was 94.3%. Also, the viability at 1 µM in test [2] worked out at 85.7%.
Turning to `CC1(C)CC(NCCCN2CCOCC2)=Nc2ccc(Cl)cc21`, the viability at 5 µM in test [1] is 70.3%. The viability at 1 µM in test [2] is 91.4%.
The like results for `CNC1=Nc2ccc(Cl)cc2C(C)(C)C1` were, in that order, 92.3% and 91.9%.
Consider `CN(C)CCNC1=Nc2ccc(Cl)cc2C(C)(C)C1`, for which the half-inhibitory concentration (IC50) in [3] is 7 µM. Besides, the viability at 5 µM in test [1] came to 50.8%. Besides, the viability at 1 µM in test [2] came out at 66.9%.
For the compound `CC1(C)CC(NCCCO)=Nc2ccc(Cl)cc21`, the viability at 5 µM in test [1] was found to be 84.2%. Further, in test [2], the viability at 1 µM worked out at 84.5%.
`CCN(CC)CCCNC1=Nc2ccc(Cl)cc2C(C)(C)C1`: the IC50 in test [3] stood at 2 µM. In addition, the Activity is recorded as 86.24% in test [4]; 4.27% in test [5]; 61.75% in [7]; 4.48% in test [8]; 4.77% in test [9]; 20.48% in test [10]. The Activity in [11] is listed as 1.64%; in test [12] it was 15.44%. The viability at 5 µM in test [1] was 36.1%. The viability at 1 µM in [2] worked out at 53.3%. Moreover, the outcome in test [6] was Active.
`CC1(C)CC(N)=Nc2ccc(Cl)cc21`: in test [1], the viability at 5 µM stood at 81%. Also, the viability at 1 µM in test [2] stood at 80.5%.
The like results for `CC1(C)CC(=O)Nc2ccc(Cl)cc21` were, in that order, 81.7% and 82.3%.
`CN(C)CCCNC1=Nc2ccc(Cl)cc2C(C)(C)C1`: in test [3], the IC50 amounted to 2.1 µM. Moreover, the Activity in [4] came out at 81.6%; in [5] it was 4.73%; in [7], 64.06%; in test [8] it was 5.61%; in test [9], 7.63%; in test [10], 19.22%. Further, the Activity is given as 1.53% in test [11] and 14.76% in [12]. The viability at 5 µM in [1] was found to be 38%. For the same compound, the viability at 1 µM in test [2] worked out at 54.1%. Further, the result in test [6] was Active.
In the case of `CN(C)CCCNC1=Nc2cccc(Cl)c2C(C)(C)C1`, the half-inhibitory concentration (IC50) in test [3] is 4.8 µM. In addition, in test [1], the viability at 5 µM was 43.9%. The viability at 1 µM in test [2] was found to be 60.5%.
For `CC1(C)CC(NCc2ccccc2)=Nc2ccc(Cl)cc21`, the viability at 5 µM in test [1] was determined as 68.1%. Moreover, the viability at 1 µM in [2] turned out to be 88.8%.
